The values below come from paper PMC3940261 (Integrative biology : quantitative biosciences from nano to …, 2014).

Assay [1] has as its system peptidase activity in U937 cells. Briefly: Single-cell chemical cytometry of fluorescent reporter peptide degradation. The assay is classed as cell-based, human. The note with it: for most common fragment peak pattern: single U937 cells.
For assay [2] the test system is unchanged. The assay is classed as cell-based, human. The conditions noted are these: ensemble lysates, commercial capillary electrophoresis system. The essentials: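 U937 cells were cultured long-term with the test compound (1, 2, 4, 8, 16 μM; DMSO ≤0.1%) or DMSO vehicle. A FAM-labelled reporter peptide (100 μM) and a carboxyfluorescein internal standard (20 μM) were loaded by pinocytosis for 10 min at 37 °C; hypotonic lysis set t = 0. Cells were held at 10⁶ cells/mL for 1 h at room temperature, then heat-lysed at 95 °C for 4 min. Supernatant was run on a bare 30-cm, 30-μm i.d. capillary, spiked with intact-substrate and K-FAM standards, and peaks were Gaussian-fitted.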

Assay [3] deals with degradation of a fluorogenic reporter. The note with it: 24 h exposure to media containing 1 μM Tosedostat; cited from earlier work.
For assay [4], the system named is four common aminopeptidases. The conditions noted are these: cited from earlier work.
The target in the next assay is LTA4 hydrolase. The conditions noted are these: in vitro; cited from earlier work.
The target of a further assay is leucine aminopeptidase. The note with it: in vitro; cited from earlier work.
The target in assay [5] is purine-sensitive aminopeptidase (PuSA). The note with it: in vitro; cited from earlier work.
A further assay addresses aminopeptidase N (CD 13). The conditions noted are these: in vitro; cited from earlier work.

As to `CC(C)C[C@@H](C(=O)N[C@H](C(=O)OC1CCCC1)c1ccccc1)[C@H](O)C(=O)NO` [Tosedostat], the “peptidase activity in drug-treated cells relative to a vehicle control” value in assay [1] (at all doses (1, 2, 4, 8, 16 μM)) is recorded as “inhibited”. The “most common fragment peak pattern” value in assay [1] (dose 1 μM) is 3 peaks; in assay [1] (dose 2 μM), 3 peaks; in assay [1] (dose 4 μM), 2 peaks; in assay [1] (dose 8 μM), 2 peaks. Further, in assay [2], the “number of fluorescent fragment peaks from drug-treated cells” value is given as ≤ 8 fluorescent fragment peaks. The “inhibition of degradation of a fluorogenic reporter” value in assay [3] is 50%. Besides, the IC50 entry in assay [4] is “nanomolar-range”.

Turning to `CC(C)C[C@@H](C(=O)N[C@H](C(=O)O)c1ccccc1)[C@H](O)C(=O)NO` [active form of Tosedostat], the IC50 entry (at LTA4 hydrolase; on leucine aminopeptidase; in assay [5]; on aminopeptidase N (CD 13)) was “nanomolar range” in each case.
